Measured values as given in ChEMBL document CHEMBL3994637, “Broad spectrum anti-infective properties of benzisothiazolones and the parallels in their anti-bacterial and anti-fungal effects” (Bioorg Med Chem Lett, 2017).
Converted amounts (≈) assume the structure as drawn.

How the values were obtained:
[1] = system: Staphylococcus aureus; assay: Antibacterial activity against Staphylococcus aureus ATCC 25923 by broth microdilution method; format: functional
[2] = system: Sporothrix schenckii; assay: Anti-fungal activity against Sporothrix schenckii after 48 hrs by broth microdilution method; format: functional
[3] = system: Plasmodium falciparum; assay: Antimalarial activity against chloroquine-sensitive Plasmodium falciparum 3D7 after 72 hrs by SYBR Green-1 staining based fluorescence assay; format: functional; conditions: 3D7, 72 h
[4] = Cytotoxicity against monkey Vero C1008 cells after 72 hrs by MTT assay; format: cell-based; conditions: chlorocebus sabaeus
[5] = system: Pseudomonas aeruginosa; assay: Antibacterial activity against Pseudomonas aeruginosa ATCC BAA-427 by broth microdilution method; format: functional
Summary of the method: (§1)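 Bacteria were tested by the NCCLS method in Mueller Hinton broth, with gentamicin and norfloxacin as reference drugs.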

[6] = system: Escherichia coli; assay: Antibacterial activity against Escherichia coli ATCC 9637 by broth microdilution method; format: functional; conditions: W; summary of the method: as §1
[7] = system: Candida albicans; assay: Anti-fungal activity against Candida albicans after 48 hrs by broth microdilution method; format: functional
[8] = system: Trichophyton mentagrophytes; assay: Anti-fungal activity against Trichophyton mentagrophytes after 48 hrs by broth microdilution method; format: functional
[9] = system: Aspergillus fumigatus; assay: Anti-fungal activity against Aspergillus fumigatus after 48 hrs by broth microdilution method; format: functional
[10] = system: Staphylococcus aureus; assay: Antibacterial activity against Staphylococcus aureus ATCC 29213 by broth microdilution method; format: functional
[11] = system: Candida parapsilosis; assay: Anti-fungal activity against Candida parapsilosis ATCC 22019 after 48 hrs by broth microdilution method; format: functional; conditions: Lodderomyces parapsilosis, ATCC 22019, 48 h
[12] = system: Klebsiella pneumoniae; assay: Antibacterial activity against Klebsiella pneumoniae ATCC 27736 by broth microdilution method; format: functional; summary of the method: as §1
[13] = system: Staphylococcus aureus; assay: Antibacterial activity against methicillin-resistant Staphylococcus aureus ATCC 700699 by broth microdilution method; format: functional; conditions: Mu50
[14] = system: Cryptococcus neoformans; assay: Anti-fungal activity against Cryptococcus neoformans after 48 hrs by broth microdilution method; format: functional
[15] = system: Staphylococcus aureus; assay: Antibacterial activity against gentamicin-resistant Staphylococcus aureus ATCC 33592 by broth microdilution method; format: functional
[16] = Selectivity index, ratio of CC50 for monkey Vero C1008 cells to IC50 for chloroquine-sensitive Plasmodium falciparum 3D7; format: toxicity; conditions: read-out: Ratio CC50/IC50

COc1ccc(-n2sc3ccccc3c2=O)cc1
IC50 [1]: 1.5 µg/mL (≈ 5.83 µM)
MIC [1]: 1.6 µg/mL (≈ 6.22 µM)
IC50 [2]: 0.4 µg/mL (≈ 1.55 µM)
MIC [2]: 0.8 µg/mL (≈ 3.11 µM)
IC50 [3]: > 2 µM
CC50 at 72 h [4]: 32.6 µM
IC50 [5]: > 50 µg/mL
MIC [5]: > 50 µg/mL
IC50 [6]: > 50 µg/mL
MIC [6]: > 50 µg/mL
IC50 [7]: 2.4 µg/mL (≈ 9.33 µM)
MIC [7]: 3.5 µg/mL (≈ 13.6 µM)
IC50 [8]: > 50 µg/mL
MIC [8]: > 50 µg/mL
IC50 [9]: 6.9 µg/mL (≈ 26.8 µM)
MIC [9]: 11 µg/mL (≈ 42.7 µM)
IC50 [10]: 1.2 µg/mL (≈ 4.66 µM)
MIC [10]: 1.9 µg/mL (≈ 7.38 µM)
IC50 [11]: 0.6 µg/mL (≈ 2.33 µM)
MIC [11]: 0.7 µg/mL (≈ 2.72 µM)
IC50 [12]: > 50 µg/mL
MIC [12]: > 50 µg/mL
MIC [13]: 0.73 µg/mL (≈ 2.84 µM)
IC50 [14]: 0.9 µg/mL (≈ 3.5 µM)
MIC [14]: 1.1 µg/mL (≈ 4.27 µM)

O=c1c2ccccc2sn1-c1ccccc1F
MIC [15]: 12.5 µg/mL (≈ 51 µM)
MIC [1]: 25 µg/mL (≈ 102 µM)
MIC [2]: 12.5 µg/mL (≈ 51 µM)
IC50 [3]: > 2 µM
MIC [5]: > 50 µg/mL
MIC [6]: > 50 µg/mL
MIC [7]: 12.5 µg/mL (≈ 51 µM)
MIC [8]: 12.5 µg/mL (≈ 51 µM)
MIC [9]: 25 µg/mL (≈ 102 µM)
MIC [10]: 12.5 µg/mL (≈ 51 µM)
MIC [11]: 12.5 µg/mL (≈ 51 µM)
MIC [12]: > 50 µg/mL
MIC [13]: 6.25 µg/mL (≈ 25.5 µM)
MIC [14]: 12.5 µg/mL (≈ 51 µM)

O=c1c2ccccc2sn1-c1ccc(F)cc1
MIC [15]: 3.12 µg/mL (≈ 12.7 µM)
MIC [1]: 6.25 µg/mL (≈ 25.5 µM)
MIC [2]: 12.5 µg/mL (≈ 51 µM)
IC50 [3]: 0.97 µM
CC50 at 72 h [4]: 85.4 µM
selectivity ratio [16]: 84.4
MIC [5]: > 50 µg/mL
MIC [6]: > 50 µg/mL
MIC [7]: 12.5 µg/mL (≈ 51 µM)
MIC [8]: 12.5 µg/mL (≈ 51 µM)
MIC [9]: 25 µg/mL (≈ 102 µM)
MIC [10]: 3.12 µg/mL (≈ 12.7 µM)
MIC [11]: 12.5 µg/mL (≈ 51 µM)
MIC [12]: > 50 µg/mL
MIC [13]: 3.12 µg/mL (≈ 12.7 µM)
MIC [14]: 12.5 µg/mL (≈ 51 µM)

O=c1c2ccccc2sn1-c1cccc(C(F)(F)F)c1
MIC [15]: 6.25 µg/mL (≈ 21.2 µM)
MIC [1]: 6.25 µg/mL (≈ 21.2 µM)
MIC [2]: 12.5 µg/mL (≈ 42.3 µM)
IC50 [3]: > 2 µM
MIC [5]: > 50 µg/mL
MIC [6]: > 50 µg/mL
MIC [7]: 25 µg/mL (≈ 84.7 µM)
MIC [8]: 12.5 µg/mL (≈ 42.3 µM)
MIC [9]: 25 µg/mL (≈ 84.7 µM)
MIC [10]: 6.25 µg/mL (≈ 21.2 µM)
MIC [11]: 25 µg/mL (≈ 84.7 µM)
MIC [12]: > 50 µg/mL
MIC [13]: 6.25 µg/mL (≈ 21.2 µM)
MIC [14]: 12.5 µg/mL (≈ 42.3 µM)

O=c1c2ccccc2sn1-c1cccc(F)c1
MIC [15]: 6.25 µg/mL (≈ 25.5 µM)
MIC [1]: 6.25 µg/mL (≈ 25.5 µM)
MIC [2]: 12.5 µg/mL (≈ 51 µM)
IC50 [3]: > 2 µM
MIC [5]: > 50 µg/mL
MIC [6]: > 50 µg/mL
MIC [7]: 12.5 µg/mL (≈ 51 µM)
MIC [8]: 12.5 µg/mL (≈ 51 µM)
MIC [9]: 25 µg/mL (≈ 102 µM)
MIC [10]: 12.5 µg/mL (≈ 51 µM)
MIC [11]: 12.5 µg/mL (≈ 51 µM)
MIC [12]: > 50 µg/mL
MIC [13]: 6.25 µg/mL (≈ 25.5 µM)
MIC [14]: 12.5 µg/mL (≈ 51 µM)

COc1ccccc1-n1sc2ccccc2c1=O
IC50 [1]: 1 µg/mL (≈ 3.89 µM)
MIC [1]: 2 µg/mL (≈ 7.77 µM)
IC50 [2]: 0.6 µg/mL (≈ 2.33 µM)
MIC [2]: 4 µg/mL (≈ 15.5 µM)
IC50 [3]: > 2 µM
CC50 at 72 h [4]: 24.5 µM
IC50 [5]: > 50 µg/mL
MIC [5]: > 50 µg/mL
IC50 [6]: > 50 µg/mL
MIC [6]: > 50 µg/mL
IC50 [7]: 2.9 µg/mL (≈ 11.3 µM)
MIC [7]: 7.2 µg/mL (≈ 28 µM)
IC50 [8]: 0.7 µg/mL (≈ 2.72 µM)
MIC [8]: 2.6 µg/mL (≈ 10.1 µM)
IC50 [9]: > 50 µg/mL
MIC [9]: > 50 µg/mL
IC50 [10]: 1.6 µg/mL (≈ 6.22 µM)
MIC [10]: 2.4 µg/mL (≈ 9.33 µM)
IC50 [11]: 0.7 µg/mL (≈ 2.72 µM)
MIC [11]: 3.2 µg/mL (≈ 12.4 µM)
IC50 [12]: > 50 µg/mL
MIC [12]: > 50 µg/mL
MIC [13]: 1.07 µg/mL (≈ 4.16 µM)
IC50 [14]: 0.9 µg/mL (≈ 3.5 µM)
MIC [14]: 3.8 µg/mL (≈ 14.8 µM)

O=c1c2ccccc2sn1-c1ccccc1Cl
MIC [15]: 12.5 µg/mL (≈ 47.8 µM)
MIC [1]: 25 µg/mL (≈ 95.5 µM)
MIC [2]: 12.5 µg/mL (≈ 47.8 µM)
IC50 [3]: > 2 µM
MIC [5]: > 50 µg/mL
MIC [6]: > 50 µg/mL
MIC [7]: 25 µg/mL (≈ 95.5 µM)
MIC [8]: 12.5 µg/mL (≈ 47.8 µM)
MIC [9]: 25 µg/mL (≈ 95.5 µM)
MIC [10]: 12.5 µg/mL (≈ 47.8 µM)
MIC [11]: 25 µg/mL (≈ 95.5 µM)
MIC [12]: > 50 µg/mL
MIC [13]: 12.5 µg/mL (≈ 47.8 µM)
MIC [14]: 12.5 µg/mL (≈ 47.8 µM)

O=c1c2ccccc2sn1-c1cccc(Cl)c1
MIC [15]: 6.25 µg/mL (≈ 23.9 µM)
MIC [1]: 6.25 µg/mL (≈ 23.9 µM)
MIC [2]: 12.5 µg/mL (≈ 47.8 µM)
IC50 [3]: > 2 µM
MIC [5]: > 50 µg/mL
MIC [6]: > 50 µg/mL
MIC [7]: 25 µg/mL (≈ 95.5 µM)
MIC [8]: 12.5 µg/mL (≈ 47.8 µM)
MIC [9]: 25 µg/mL (≈ 95.5 µM)
MIC [10]: 6.25 µg/mL (≈ 23.9 µM)
MIC [11]: 25 µg/mL (≈ 95.5 µM)
MIC [12]: > 50 µg/mL
MIC [13]: 3.12 µg/mL (≈ 11.9 µM)
MIC [14]: 12.5 µg/mL (≈ 47.8 µM)
